Measurements: ChEMBL document CHEMBL1165950, “Design and synthesis of new potent anticancer pyrazoles with high FLT3 kinase inhibitory selectivity” (Bioorg Med Chem, 2010)

How the values were obtained:
Assay type in all cases: functional
SNB-75 [1] = test: Cytotoxicity against human SNB75 cells assessed as cell growth at 100 nM after 48 hrs by sulforhodamine B assay; conditions: SNB-75, 48 h, read-out: Activity
MDA-MB-435 [2] = test: Cytotoxicity against human MDA-MB-435 cells assessed as cell growth at 100 nM after 48 hrs by sulforhodamine B assay; conditions: MDA-MB-435, 48 h, read-out: Activity
SK-MEL-5 = test: Cytotoxicity against human SK-MEL-5 cells assessed as cell growth at 100 nM after 48 hrs by sulforhodamine B assay; conditions: SK-MEL-5, 48 h, read-out: Activity
OVCAR-8 = test: Cytotoxicity against human OVCAR8 cells assessed as cell growth at 100 nM after 48 hrs by sulforhodamine B assay; conditions: OVCAR-8, 48 h, read-out: Activity
MDA-MB-468 = test: Cytotoxicity against human MDA-MB-468 cells assessed as cell growth at 0.001 uM after 48 hrs by sulforhodamine B assay; conditions: MDA-MB-468, 48 h, read-out: Activity
DU-145 = test: Cytotoxicity against human DU145 cells assessed as cell growth at 100 nM after 48 hrs by sulforhodamine B assay; conditions: DU-145, 48 h, read-out: Activity
U-251 = test: Cytotoxicity against human U251 cells assessed as cell growth at 10 uM; conditions: read-out: Activity
Method in brief: (§1)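 NCI-60 screen: cells grown in RPMI 1640 with 5% FBS and 2 mM L-glutamine, plated at 5000–40,000 cells/well according to doubling time, and preincubated 24 h at 37 °C, 5% CO2. The single 10 µM dose (DMSO stock) was added, then incubated 48 h. Cells were TCA-fixed and stained with 0.4% SRB, read at 515 nm, and growth % calculated against time-zero and control plates.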

SW-620 = test: Cytotoxicity against human SW620 cells assessed as cell growth at 1 uM after 48 hrs by sulforhodamine B assay; conditions: SW-620, 48 h, read-out: Activity
HL-60(TB) = test: Growth inhibition of human HL-60(TB) cells after 48 hrs by sulforhodamine B assay; conditions: HL-60, 48 h
Method in brief: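 NCI 60-cell SRB screen. Cells in RPMI 1640 with 5% FBS and 2 mM L-glutamine are preincubated 24 h, then exposed to five concentrations (10-fold or 1/2-log dilutions from DMSO stock) for 48 h at 37 °C. Suspension cells are fixed with 80% TCA (final 16%), and A515 is read. IC50 is taken as the concentration where [(Ti−Tz)/(C−Tz)]×100 = 50, i.e. 50% reduction in net protein increase.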

SF-539 [3] = test: Cytotoxicity against human SF539 cells assessed as cell growth at 0.01 uM after 48 hrs by sulforhodamine B assay; conditions: SF-539, 48 h, read-out: Activity
786-0 = test: Cytotoxicity against human 786-0 cells assessed as cell growth at 0.01 uM after 48 hrs by sulforhodamine B assay; conditions: 786-0, 48 h, read-out: Activity
Method in brief: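 NCI-60 five-dose screen. Cells were grown in RPMI 1640 with 5% FBS and 2 mM L-glutamine, plated at 5000–40,000 cells/well and preincubated for 24 h. Time-zero plates were TCA-fixed. DMSO-solubilized drug was added at five concentrations (10-fold or ½-log serial dilutions) for 48 h at 37 °C, 5% CO2. Cells were TCA-fixed, stained with 0.4% SRB and read at 515 nm. Percent growth used time-zero, control and test absorbances.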

UO-31 = test: Cytotoxicity against human UO31 cells assessed as cell growth at 0.01 uM after 48 hrs by sulforhodamine B assay; conditions: UO-31, 48 h, read-out: Activity
LOX IMVI = test: Cytotoxicity against human LOXIMVI cells assessed as cell growth at 0.001 uM after 48 hrs by sulforhodamine B assay; conditions: read-out: Activity
IGROV-1 = test: Cytotoxicity against human IGROV1 cells assessed as cell growth at 0.001 uM after 48 hrs by sulforhodamine B assay; conditions: IGROV-1, 48 h, read-out: Activity
SF-539 [4] = test: Growth inhibition of human SF539 cells after 48 hrs by sulforhodamine B assay; conditions: SF-539, 48 h; for CC50: read-out: LC50 (the source's name)
Method in brief: (§2)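 NCI 60-cell screen, five-dose mode. Cells grown in RPMI 1640 with 5% FBS and 2 mM L-glutamine and plated at 5000-40,000 cells/well according to doubling time. After 24 h preincubation, a Tz plate was TCA-fixed. Five concentrations (10-fold or 1/2 log dilutions) were applied for 48 h at 37 °C. SRB staining read at 515 nm. IC50 taken from [(Ti-Tz)/(C-Tz)]×100 = 50.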

K562 = test: Cytotoxicity against human K562 cells assessed as cell growth at 100 nM after 48 hrs by sulforhodamine B assay; conditions: K562, 48 h, read-out: Activity
CAKI-1 = test: Growth inhibition of human Caki1 cells after 48 hrs by sulforhodamine B assay; conditions: CAKI-1, 48 h; for CC50: read-out: LC50 (the source's name)
Method in brief: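 NCI five-dose SRB assay in RPMI 1640 with 5% FBS and 2 mM L-glutamine. Cells were preincubated 24 h, then exposed 48 h at 37 °C to five concentrations (10-fold or half-log serial dilutions from DMSO stocks). TCA fixation, SRB staining, and absorbance at 515 nm followed. IC50 was taken where [(Ti−Tz)/(C−Tz)]×100 = 50, with Tz as time-zero cell density.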

SN12C = test: Growth inhibition of human SN12C cells after 48 hrs by sulforhodamine B assay; method in brief: as §2
MDA-MB-231 = test: Growth inhibition of human MDA-MB-231 cells after 48 hrs by sulforhodamine B assay; conditions: MDA-MB-231, 48 h; method in brief: as §2
A549 = test: Cytotoxicity against human A549 cells assessed as cell growth at 10 uM; conditions: read-out: Activity
Method in brief: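 Single-dose NCI-60 screen at 10 µM. Cells were grown in RPMI 1640 with 5% FBS and 2 mM L-glutamine, then treated for 48 h at 37 °C. Protein was measured by SRB staining with absorbance at 515 nm. Percentage growth was recorded, and inhibition percentage was calculated as 100 minus growth percentage.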

SF-295 = test: Cytotoxicity against human SF295 cells assessed as cell growth at 10 uM; conditions: read-out: Activity; method in brief: as §1
HCT-116 = test: Cytotoxicity against human HCT116 cells assessed as cell growth at 10 uM after 48 hrs by sulforhodamine B assay; conditions: HCT-116, 48 h, read-out: Activity
SF-539 [5] = test: Cytotoxicity against human SF539 cells assessed as cell growth at 10 uM after 48 hrs by sulforhodamine B assay; conditions: SF-539, 48 h, read-out: Activity
SNB-75 [6] = test: Cytotoxicity against human SNB75 cells assessed as cell growth at 10 uM after 48 hrs by sulforhodamine B assay; conditions: SNB-75, 48 h, read-out: Activity
MDA-MB-435 [7] = test: Cytotoxicity against human MDA-MB-435 cells assessed as cell growth at 10 uM after 48 hrs by sulforhodamine B assay; conditions: MDA-MB-435, 48 h, read-out: Activity

**Q.** `Cc1cc(O)cc(-c2nn(CC#N)cc2-c2ccnc(-c3ccc(N(C)C)cc3)c2)c1` was tested. Which growth at 0.1 µM (SNB-75 [1]) did it give?
**A.** 77%

**Q.** And the growth at 0.1 µM (MDA-MB-435 [2])?
**A.** 51%

**Q.** What about the growth at 0.1 µM (SK-MEL-5) of the same compound?
**A.** 82%

**Q.** What about the growth at 0.1 µM (OVCAR-8) of the same compound?
**A.** 89%

**Q.** What about the growth at 0.001 µM (MDA-MB-468) of the same compound?
**A.** 98%

**Q.** What about the growth at 0.1 µM (DU-145) of the same compound?
**A.** 94%

**Q.** What about the growth at 10 µM (U-251) of the same compound?
**A.** 17.1%

**Q.** What about the growth at 1 µM (SW-620) of the same compound?
**A.** 10%

**Q.** And the GI50 (HL-60(TB))?
**A.** 3.14 µM

**Q.** What about the LC50 (HL-60(TB)) of the same compound?
**A.** > 100 µM

**Q.** And the TGI (HL-60(TB))?
**A.** 12.9 µM

**Q.** What about the growth at 0.01 µM (SF-539 [3]) of the same compound?
**A.** 92%

**Q.** What about the growth at 0.01 µM (786-0) of the same compound?
**A.** 88%

**Q.** And the growth at 0.01 µM (UO-31)?
**A.** 84%

**Q.** And the growth at 0.001 µM (LOX IMVI)?
**A.** 103%

**Q.** What about the growth at 0.001 µM (IGROV-1) of the same compound?
**A.** 107%

**Q.** And the GI50 (SF-539 [4])?
**A.** 2.12 µM

**Q.** What about the TGI (SF-539 [4]) of the same compound?
**A.** 5.33 µM

**Q.** And the CC50 (SF-539 [4])?
**A.** 27.3 µM

**Q.** And the growth at 0.1 µM (K562)?
**A.** 80%

**Q.** What about the GI50 (CAKI-1) of the same compound?
**A.** 2.89 µM

**Q.** What about the TGI (CAKI-1) of the same compound?
**A.** 16.4 µM

**Q.** What about the CC50 (CAKI-1) of the same compound?
**A.** > 100 µM

**Q.** And the GI50 (SN12C)?
**A.** 4.28 µM

**Q.** What about the LC50 (SN12C) of the same compound?
**A.** > 100 µM

**Q.** And the TGI (SN12C)?
**A.** 30 µM

**Q.** What about the GI50 (MDA-MB-231) of the same compound?
**A.** 2.94 µM

**Q.** And the LC50 (MDA-MB-231)?
**A.** > 100 µM

**Q.** What about the TGI (MDA-MB-231) of the same compound?
**A.** 22.6 µM

**Q.** And the growth at 10 µM (A549)?
**A.** 39%

**Q.** And the growth at 10 µM (SF-295)?
**A.** 56.9%

**Q.** And the growth at 10 µM (HCT-116)?
**A.** -81%

**Q.** What about the growth at 10 µM (SF-539 [5]) of the same compound?
**A.** -71%

**Q.** What about the growth at 10 µM (SNB-75 [6]) of the same compound?
**A.** -26%

**Q.** What about the growth at 10 µM (MDA-MB-435 [7]) of the same compound?
**A.** -31%

**Q.** `Cc1cc(O)cc(-c2nn(CC#N)cc2-c2ccnc(-c3ccc(Oc4ccccc4)cc3)c2)c1` was tested. Which growth at 0.1 µM (SNB-75 [1]) did it give?
**A.** 78%

**Q.** What about the growth at 0.1 µM (MDA-MB-435 [2]) of the same compound?
**A.** 89%

**Q.** And the growth at 0.1 µM (SK-MEL-5)?
**A.** 94%

**Q.** And the growth at 0.1 µM (OVCAR-8)?
**A.** 87%

**Q.** What about the growth at 0.001 µM (MDA-MB-468) of the same compound?
**A.** 91%

**Q.** What about the growth at 0.1 µM (DU-145) of the same compound?
**A.** 86%

**Q.** And the growth at 10 µM (U-251)?
**A.** 47.5%

**Q.** What about the growth at 1 µM (SW-620) of the same compound?
**A.** -52%

**Q.** And the GI50 (HL-60(TB))?
**A.** 2.25 µM

**Q.** And the LC50 (HL-60(TB))?
**A.** > 100 µM

**Q.** And the TGI (HL-60(TB))?
**A.** 5.94 µM

**Q.** What about the growth at 0.01 µM (SF-539 [3]) of the same compound?
**A.** 88%

**Q.** And the growth at 0.01 µM (786-0)?
**A.** 95%

**Q.** And the growth at 0.01 µM (UO-31)?
**A.** 85%

**Q.** And the growth at 0.001 µM (LOX IMVI)?
**A.** 100%

**Q.** What about the growth at 0.001 µM (IGROV-1) of the same compound?
**A.** 98%

**Q.** And the GI50 (SF-539 [4])?
**A.** 3.38 µM

**Q.** And the TGI (SF-539 [4])?
**A.** 13.5 µM

**Q.** What about the CC50 (SF-539 [4]) of the same compound?
**A.** 44 µM

**Q.** And the growth at 0.1 µM (K562)?
**A.** 46%

**Q.** And the GI50 (CAKI-1)?
**A.** 1.8 µM

**Q.** What about the TGI (CAKI-1) of the same compound?
**A.** 5.78 µM

**Q.** What about the CC50 (CAKI-1) of the same compound?
**A.** 41 µM

**Q.** What about the GI50 (SN12C) of the same compound?
**A.** 1.8 µM

**Q.** And the LC50 (SN12C)?
**A.** 9.01 µM

**Q.** What about the TGI (SN12C) of the same compound?
**A.** 4.02 µM

**Q.** And the GI50 (MDA-MB-231)?
**A.** 2.28 µM

**Q.** What about the LC50 (MDA-MB-231) of the same compound?
**A.** 57.7 µM

**Q.** And the TGI (MDA-MB-231)?
**A.** 7.33 µM

**Q.** What about the growth at 10 µM (A549) of the same compound?
**A.** 42%

**Q.** And the growth at 10 µM (SF-295)?
**A.** 77.7%

**Q.** And the growth at 10 µM (HCT-116)?
**A.** -97%

**Q.** What about the growth at 10 µM (SF-539 [5]) of the same compound?
**A.** -85%

**Q.** What about the growth at 10 µM (SNB-75 [6]) of the same compound?
**A.** -98%

**Q.** And the growth at 10 µM (MDA-MB-435 [7])?
**A.** -59%
